Experimental data reported in ChEMBL document CHEMBL1141585, “5,5,6-Fused tricycles bearing imidazole and pyrazole 6-methylidene penems as broad-spectrum inhibitors of beta-lactamases” (Bioorg Med Chem, 2008).
Calls of active or inactive are those of the source. The rule behind the calls is not given here.

Assays:
[1] = tested on: Escherichia coli; assay: Antibacterial efficacy against Escherichia coli LSU 80-8 infected ip dosed CD1 mouse model; assay type: functional
How it was run: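 Female CD-1 mice, five per dose level, five dose levels per compound. Lethal intraperitoneal challenge (10–100 LD₅₀), then intravenous piperacillin alone or piperacillin plus inhibitor at a 4:1 (Pip:Inhibitor) ratio. Survival read at 7 days; ratios from three separate tests pooled; ED₅₀ by probit analysis.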

[2] = Inhibition of AmpC beta-lactamase
How it was run: (§1)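 Spectrophotometric β-lactamase inhibition assay (Bush method) with nitrocefin as substrate. Tazobactam standard included in each experiment. IC₅₀ derived by curve fitting.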

[3] = tested on: Enterobacter cloacae; assay: Antimicrobial activity against Enterobacter cloacae GC 6991 expressing AmpC beta-lactamase after 18 to 24 hrs by broth microdilution method; assay type: functional; also: test concentration or dose not given here
How it was run: (§2)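 CLSI broth microdilution in Mueller–Hinton II broth. Serial dilutions of piperacillin alone or piperacillin plus inhibitor; inoculum 10⁵ CFU/ml. Piperacillin + tazobactam run as comparator. MIC read as endpoint.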

[4] = tested on: Serratia marcescens; assay: Antimicrobial activity against Serratia marcescens GC 1781 expressing Sme1 and AmpC beta-lactamase after 18 to 24 hrs by broth microdilution method; assay type: functional; how it was run: as §2; also: test concentration or dose not given here
[5] = tested on: Stenotrophomonas maltophilia; assay: Antimicrobial activity against Stenotrophomonas maltophilia GC 1721 expressing L1 beta-lactamase after 18 to 24 hrs by broth microdilution method; assay type: functional; how it was run: as §2; also: test concentration or dose not given here
[6] = tested on: Escherichia coli; assay: Antimicrobial activity against Escherichia coli GC 2804 expressing imp beta-lactamase after 18 to 24 hrs by broth microdilution method; assay type: functional; how it was run: as §2; also: test concentration or dose not given here
[7] = tested on: Escherichia coli; assay: Antimicrobial activity against Escherichia coli GC 2844 after 18 to 24 hrs by broth microdilution method; assay type: functional; how it was run: as §2
[8] = tested on: Escherichia coli; assay: Antimicrobial activity against Escherichia coli GC 2894 expressing AmpC beta-lactamase after 18 to 24 hrs by broth microdilution method; assay type: functional; how it was run: as §2
[9] = tested on: Escherichia coli; assay: Antimicrobial activity against Escherichia coli GC 2253 expressing IRT2 beta-lactamase after 18 to 24 hrs by broth microdilution method; assay type: functional; how it was run: as §2; also: test concentration or dose not given here
[10] = tested on: Escherichia coli; assay: Antimicrobial activity against Escherichia coli GC 2847 expressing TEM1 beta-lactamase after 18 to 24 hrs by broth microdilution method; assay type: functional; how it was run: as §2; also: test concentration or dose not given here
[11] = tested on: Escherichia coli; assay: Antimicrobial activity against Escherichia coli GC 2203 after 18 to 24 hrs by broth microdilution method; assay type: functional; how it was run: as §2
[12] = tested on: Escherichia coli; assay: Antimicrobial activity against Escherichia coli GC 2905 expressing P99 beta-lactamase after 18 to 24 hrs by broth microdilution method; assay type: functional; how it was run: as §2
[13] = tested on: Pseudomonas aeruginosa; assay: Antimicrobial activity against Pseudomonas aeruginosa GC 1764 expressing AmpC beta-lactamase after 18 to 24 hrs by broth microdilution method; assay type: functional; how it was run: as §2; also: test concentration or dose not given here
[14] = Inhibition of Imi1 beta lactamase
[15] = tested on: Escherichia coli; assay: Antimicrobial activity against Escherichia coli GC 2920 expressing IRT2 beta-lactamase after 18 to 24 hrs by broth microdilution method; assay type: functional; how it was run: as §2
[16] = tested on: Escherichia coli; assay: Antimicrobial activity against Escherichia coli GC 2906 expressing Imi1 beta-lactamase after 18 to 24 hrs by broth microdilution method; assay type: functional; how it was run: as §2; also: test concentration or dose not given here
[17] = tested on: Staphylococcus aureus; assay: Antimicrobial activity against Staphylococcus aureus GC 2216 after 18 to 24 hrs by broth microdilution method; assay type: functional; how it was run: as §2; also: test concentration or dose not given here
[18] = Inhibition of TEM1 beta-lactamase; how it was run: as §1
[19] = tested on: Escherichia coli; assay: Antimicrobial activity against Escherichia coli GC 2805 expressing CcrA beta-lactamase after 18 to 24 hrs by broth microdilution method; assay type: functional; how it was run: as §2
[20] = tested on: Escherichia coli; assay: Antimicrobial activity against Escherichia coli GC 2883 expressing OXA10 and PSE2 beta-lactamase after 18 to 24 hrs by broth microdilution method; assay type: functional; how it was run: as §2
[21] = tested on: Enterobacter cloacae; assay: Antimicrobial activity against Enterobacter cloacae GC 4142 expressing AmpC beta-lactamase after 18 to 24 hrs by broth microdilution method; assay type: functional; how it was run: as §2; also: test concentration or dose not given here
[22] = tested on: Enterobacter cloacae; assay: Antimicrobial activity against Enterobacter cloacae GC 1475 expressing P99 beta-lactamase after 18 to 24 hrs by broth microdilution method; assay type: functional; how it was run: as §2; also: test concentration or dose not given here
[23] = tested on: Serratia marcescens; assay: Antimicrobial activity against Serratia marcescens GC 4132 expressing AmpC beta-lactamase after 18 to 24 hrs by broth microdilution method; assay type: functional; how it was run: as §2; also: test concentration or dose not given here
[24] = tested on: Enterobacter cloacae; assay: Antimicrobial activity against Enterobacter cloacae GC 1477 expressing AmpC beta-lactamase after 18 to 24 hrs by broth microdilution method; assay type: functional; how it was run: as §2; also: test concentration or dose not given here

IC50 [2]	MIC [3]	MIC [4]	MIC [5]	MIC [6]	MIC [7]	MIC [8]	MIC [9]	MIC [10]	MIC [11]	MIC [12]	MIC [13]	MIC [15]	MIC [16]	MIC [17]	IC50 [18]	MIC [19]	MIC [20]	MIC [21]	MIC [22]	SMILES	further results
–	–	–	–	–	–	–	–	–	–	–	–	–	–	–	–	–	–	–	–	CCN1CCN(C(=O)N[C@@H](C(=O)N[C@@H]2C(=O)N3[C@@H]2SC(C)(C)[C@@H]3C(=O)O)c2ccccc2)C(=O)C1=O [PIPERACILLIN]	ED50 [1]: > 128 mg/kg
4 nM	64 µg/mL	2 µg/mL	> 64 µg/mL	< 0.06 µg/mL	2 µg/mL	64 µg/mL	16 µg/mL	32 µg/mL	2 µg/mL	32 µg/mL	> 64 µg/mL	4 µg/mL	64 µg/mL	16 µg/mL	1.2 nM	> 64 µg/mL	8 µg/mL	64 µg/mL	64 µg/mL	CCOC(=O)N1CCc2c(oc3cc(/C=C4/C(=O)N5C(C(=O)[O-])=CS[C@H]45)nn23)C1.[Na+]	IC50 [14]: 98 nM; MIC [23]: 8 µg/mL; MIC [24]: > 64 µg/mL
53 nM	32 µg/mL	4 µg/mL	> 64 µg/mL	0.12 µg/mL	2 µg/mL	32 µg/mL	32 µg/mL	> 64 µg/mL	2 µg/mL	32 µg/mL	64 µg/mL	8 µg/mL	64 µg/mL	64 µg/mL	150 nM	> 64 µg/mL	16 µg/mL	> 64 µg/mL	32 µg/mL	O=C([O-])C1=CS[C@@H]2/C(=C/c3cc4oc5c(n4n3)CCOC5)C(=O)N12.[Na+]	IC50 [14]: 2900 nM; MIC [23]: 32 µg/mL; MIC [24]: > 64 µg/mL
16 nM	32 µg/mL	2 µg/mL	> 64 µg/mL	< 0.06 µg/mL	4 µg/mL	32 µg/mL	32 µg/mL	> 64 µg/mL	2 µg/mL	32 µg/mL	64 µg/mL	4 µg/mL	16 µg/mL	64 µg/mL	24 nM	> 64 µg/mL	64 µg/mL	> 64 µg/mL	64 µg/mL	Cn1c2ccccc2n2cc(/C=C3/C(=O)N4C(C(=O)[O-])=CS[C@H]34)nc12.[Na+]	IC50 [14]: 50 nM; MIC [23]: 16 µg/mL; MIC [24]: > 64 µg/mL
5.5 nM	32 µg/mL	2 µg/mL	> 64 µg/mL	< 0.06 µg/mL	2 µg/mL	32 µg/mL	16 µg/mL	16 µg/mL	2 µg/mL	32 µg/mL	64 µg/mL	4 µg/mL	4 µg/mL	16 µg/mL	4 nM	> 64 µg/mL	8 µg/mL	32 µg/mL	32 µg/mL	O=C([O-])C1=CS[C@@H]2/C(=C\c3cc4oc5c(n4n3)CCCC5)C(=O)N12.[Na+]	IC50 [14]: 160 nM; MIC [23]: 8 µg/mL; MIC [24]: 64 µg/mL
4 nM	16 µg/mL	2 µg/mL	> 64 µg/mL	< 0.06 µg/mL	2 µg/mL	16 µg/mL	16 µg/mL	32 µg/mL	4 µg/mL	16 µg/mL	32 µg/mL	2 µg/mL	8 µg/mL	16 µg/mL	4.3 nM	> 64 µg/mL	8 µg/mL	32 µg/mL	32 µg/mL	O=C([O-])C1=CS[C@@H]2/C(=C\c3cc4oc5c(n4n3)CCOC5)C(=O)N12.[Na+]	IC50 [14]: 140 nM; MIC [23]: 8 µg/mL; MIC [24]: 64 µg/mL
1.5 nM	16 µg/mL	1 µg/mL	> 64 µg/mL	< 0.06 µg/mL	2 µg/mL	2 µg/mL	16 µg/mL	4 µg/mL	4 µg/mL	8 µg/mL	4 µg/mL	2 µg/mL	2 µg/mL	2 µg/mL	2.8 nM	> 64 µg/mL	4 µg/mL	8 µg/mL	8 µg/mL	O=C([O-])C1=CS[C@@H]2/C(=C\c3cn4c5c(sc4n3)COCC5)C(=O)N12.[Na+]	ED50 [1]: 25.3 mg/kg; IC50 [14]: 100 nM; MIC [23]: 2 µg/mL; MIC [24]: 16 µg/mL
1.4 nM	16 µg/mL	0.5 µg/mL	> 64 µg/mL	< 0.06 µg/mL	2 µg/mL	2 µg/mL	16 µg/mL	8 µg/mL	1 µg/mL	2 µg/mL	32 µg/mL	2 µg/mL	64 µg/mL	0.25 µg/mL	2.4 nM	> 64 µg/mL	2 µg/mL	8 µg/mL	2 µg/mL	O=C([O-])C1=CS[C@@H]2/C(=C\c3cn4c(n3)nc3n4CCCC3)C(=O)N12.[Na+]	ED50 [1]: 32.5 mg/kg; IC50 [14]: 14 nM; MIC [23]: 1 µg/mL; MIC [24]: > 64 µg/mL
0.62 nM	16 µg/mL	1 µg/mL	> 64 µg/mL	< 0.06 µg/mL	2 µg/mL	4 µg/mL	16 µg/mL	8 µg/mL	2 µg/mL	4 µg/mL	2 µg/mL	2 µg/mL	2 µg/mL	< 0.06 µg/mL	1.9 nM	> 64 µg/mL	2 µg/mL	8 µg/mL	8 µg/mL	O=C([O-])C1=CS[C@@H]2/C(=C\c3cn4c5c(sc4n3)CCCC5)C(=O)N12.[Na+]	ED50 [1]: 23.3 mg/kg; IC50 [14]: 33 nM; MIC [23]: 2 µg/mL; MIC [24]: 32 µg/mL
2.1 nM	16 µg/mL	1 µg/mL	> 64 µg/mL	< 0.06 µg/mL	2 µg/mL	2 µg/mL	8 µg/mL	4 µg/mL	2 µg/mL	4 µg/mL	2 µg/mL	2 µg/mL	2 µg/mL	2 µg/mL	1.4 nM	> 64 µg/mL	2 µg/mL	4 µg/mL	4 µg/mL	O=C([O-])C1=CS[C@@H]2/C(=C\c3cn4c5c(sc4n3)CCC5)C(=O)N12.[Na+]	ED50 [1]: 19 mg/kg; MIC [23]: 2 µg/mL; MIC [24]: 16 µg/mL

SMILES	IC50 [2]	MIC [3]	MIC [4]	MIC [5]	MIC [6]	MIC [7]	MIC [8]	MIC [9]	MIC [10]	MIC [11]	MIC [12]	MIC [13]	MIC [15]	MIC [16]	MIC [17]	IC50 [18]	MIC [19]	MIC [20]	MIC [21]	MIC [22]	further results
C[C@]1(Cn2ccnn2)[C@H](C(=O)[O-])N2C(=O)C[C@H]2S1(=O)=O.[Na+] [TAZOBACTAM SODIUM]	84000 nM	> 64 µg/mL	0.5 µg/mL	> 64 µg/mL	< 0.06 µg/mL	2 µg/mL	32 µg/mL	2 µg/mL	2 µg/mL	1 µg/mL	64 µg/mL	> 64 µg/mL	4 µg/mL	2 µg/mL	0.5 µg/mL	100 nM	> 64 µg/mL	1 µg/mL	64 µg/mL	64 µg/mL	ED50 [1]: 20 mg/kg; Activity [14]: inactive; MIC [23]: 64 µg/mL; MIC [24]: > 64 µg/mL
